Source: PubChem (several laboratories)
A selection: hits, their analogues and other compounds. The true share with any hit is near 2.3%.
HNF4A DNA FP: change in binding of human HNF4A to DNA, primary screen, biochemical, fluorescence polarization, FITC-DNA; Hepatocyte nuclear factor 4-alpha (Homo sapiens), P41235; activity change, % at 10 µM; 1 h; 360,000 tested, 0.3% active; in the data active means activity change above about 30%, passing the limit was not always enough
CRFR2-BP antag: antagonists of CRF-BP/CRF-R2 complex, primary screen, cell-based, HEK293, calcium dye fluorescence, uHTS. 350,000 tested, 0.59% active. CRF-induced calcium fluorescence. inhibition, % at 11.8 µM;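 active means inhibition of the ligand-induced calcium signal above about 50% at the single tested concentration, limit read from the data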
TPT1 inh: Candida albicans TPT1 enzyme inhibitors, primary screen, biochemical, fluorescence polarization. tRNA 2'-phosphotransferase TPT1 (Candida albicans SC5314). recombinant caTPT1, FP RNA substrate dephosphorylation. inhibition, % at 5 µM. 300,000 tested, 0.81% active;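 active means inhibition above the mean of all tested compounds plus 3 SD, set per screening campaign, cut at about 24% in these data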;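 further: plate controls were DMSO alone for no effect and ferristatin control at 100 nM for full effect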
CRFBP-R2 agonist: agonists of CRF-BP/CRF-R2 complex, primary screen, cell-based, HEK293, calcium dye fluorescence, uHTS; activation, % at 13.2 µM; calcium dye fluorescence (FLIPR); percent of saturating CRF peptide response; 350,000 tested, 0.46% active; CRF-binding protein / CRF receptor 2 complex (human);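 active means activation of at least 50%, plus an integration ratio under a set limit after plate pattern correction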;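 further: plate controls were neutral control wells without compound for no effect and CRF at EC100 for full effect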
CSN inh: inhibitors of CSN-mediated cullin deneddylation, primary screen, biochemical, fluorescence polarization, uHTS; Purified CSN, SCF-Nedd8-OG deneddylation; COP9 signalosome complex subunit 5 (Homo sapiens), Q92905; 360,000 tested, 0.38% active; inhibition, % at 12.5 µM;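 active means pattern-corrected inhibition above about 35%, with an unprinted fluorescence ratio check between 0.5 and 1.5, limit read from the data, passing the limit was not always enough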;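 further: 0% = enzyme with substrate and 100% = substrate without enzyme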
Target sequence (Q92905 whole entry, looked up, one chain of several): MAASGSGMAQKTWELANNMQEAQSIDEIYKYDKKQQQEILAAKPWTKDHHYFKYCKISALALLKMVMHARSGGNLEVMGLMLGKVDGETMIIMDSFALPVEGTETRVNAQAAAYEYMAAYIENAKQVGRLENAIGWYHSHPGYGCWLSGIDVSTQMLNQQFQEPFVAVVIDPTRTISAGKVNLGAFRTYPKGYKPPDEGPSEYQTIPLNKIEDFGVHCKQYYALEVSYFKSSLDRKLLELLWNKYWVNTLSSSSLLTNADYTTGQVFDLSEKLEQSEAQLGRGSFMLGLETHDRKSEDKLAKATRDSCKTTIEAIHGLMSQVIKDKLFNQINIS
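Assay system: purified human Csn5 enzyme expressed in HEK293T cells; Input: 0.24 nM Csn5 enzyme, final concentration; Reagent: 10 nM SCFSkp2-Nedd8OG; Compound dosing: 12.5 µM single point; Times: reaction 90 min, room temperature; Technique: fluorescence polarization readout.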
Rpn11 block: Rpn11 (PSMD14) deubiquitinase inhibitors, primary screen, biochemical, fluorescence polarization, uHTS; 26S proteasome non-ATPase regulatory subunit 14 (Homo sapiens), O00487; human 26S proteasome, Ub4-pepOG fluorescence polarization; 20S core pre-blocked with epoxomicin; calls only at 20 µM; 360,000 tested, 0.59% active; AID 588493, 2011;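 active means inhibition at 20 µM, scaled to each plate's controls, above about 33%, limit read from the data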
Rpn11 inh conf: Rpn11 (PSMD14) deubiquitinase inhibitors, confirmation, biochemical, fluorescence polarization, single concentration | shares compounds with Rpn11 block | purified human 26S proteasome, Ub4-pepOG fluorescence polarization; proteasome pretreated with epoxomicin | inhibition, % at 20 µM | 1,900 tested, 29% active
MMP-2 counter: MMP-2 enzyme inhibition, confirmation, counter-screen for RPN11 inhibitor project, biochemical, fluorescence, single concentration; AID 602330, 2012; shares compounds with Rpn11 block; recombinant MMP-2, FRET peptide cleavage fluorescence; inhibition, % at 20 µM; 1,900 tested, 4% active;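 further: human MMP-2 activated beforehand with APMA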
Thrombin FP: bovine thrombin protease inhibition, confirmation, counter-screen for Rpn11 inhibitor project, biochemical, fluorescence polarization, single concentration; shares compounds with Rpn11 block; bovine thrombin cleavage of Ub4-pepOG; inhibition, % at 20 µM; 1,900 tested, 13% active; AID 602333, 2012;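 active means mean inhibition at least 40% at 20 µM, or signal 3 deviations below plate average, so some actives read negative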;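 further: plate controls were thrombin with DMSO for no effect and buffer wells lacking thrombin for full effect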
An asterisk follows results filed as active; i = inactive; . = no result given; + = active, no number. Unless noted, no stated cut-off is given here; in the data, active means inhibition above about 40%; inactive means the rest.

SMILES	HNF4A DNA FP	CRFR2-BP antag	TPT1 inh	CRFBP-R2 agonist	CSN inh	Rpn11 block	Rpn11 inh conf	MMP-2 counter	Thrombin FP
CCCN(CC(=O)Nc1ccccc1C)C(=O)CCCNC(=O)c1ccc(Cl)cc1	-3.2	-14.2	.	-0.5	-8.4	i	.	.	.
CCCN(CC(=O)Nc1ccc(F)c(F)c1F)C(=O)Cn1c(=O)cnc2ccccc21	1.9	-10.6	3.7	-1.1	-7.6	i	.	.	.
COc1ccc(NC(=O)CC(=O)Nc2ccc(OC)cc2OC)c(OC)c1	2.5	5.7	-1.2	0.6	2.6	+	1.3	-15.2	-16.7
CC12CCC(=O)N1C(C(=O)Nc1ccc(S(=O)(=O)N3CCCCC3)cc1)CS2 (stereo unspecified)	-5.5	4.8	-1.4	-0.2	1.7	i	.	.	.
Cc1ccc(NC2OC(CO)C(O)C2O)cc1[N+](=O)[O-] (stereo unspecified)	0.8	-11.1	-1.8	0.7	-2.0	i	.	.	.
CC(C)C(c1nnnn1Cc1ccco1)N1CCC(C(N)=O)CC1 (stereo unspecified)	-31.1	3.8	-1.8	1.7	8.0	+	15.1	-32.8	8.4
c1ccc(N2CCN(Cc3ccc4c(c3)OCO4)CC2)nc1	1.6	3.8	-3.6	-2.6	-0.1	i	.	.	.
Cc1ccc(-c2nn(-c3cccc(F)c3)cc2CNCc2cccnc2)o1	22.5	-14.5	7.1	5.8	4.5	+	23.6	-13.4	21.4
Cc1ccc(NC(=O)C(C)Sc2nnc(C)n2CC2CCCO2)cc1 (stereo unspecified)	1.7	-11.6	.	1.9	4.2	i	.	.	.
NC(N)=NC(=S)Nc1ccc(Cl)cc1	0.8	-0.4	.	-1.6	-3.7	i	.	.	.
N#CC(C#N)=Cc1cc2ccccc2nc1N1CCOCC1	5.4	-32.9	1.0	-0.2	-2.2	i	.	.	.
O=C(COC(=O)CCN1C(=O)/C(=C\C=C\c2ccccc2)SC1=S)Nc1ccc(Br)cc1	19.0	4.7	13.3	1.5	10.3	+	23.4	-13.3	-32.4
NC1=NC[C@@H](CC2CCCCC2)N1CCc1cc(C(F)(F)F)cc(C(F)(F)F)c1	8.7	-34.5	.	77.8*	3.1	+	8.9	-5.9	-22.1
CCCn1c(SCc2nc3sc(C)c(C)c3c(=O)[nH]2)nc2ccccc2c1=O	20.1	-13.2	2.7	5.9	10.1	+	30.4	4.2	20.2
Cc1ccccc1NC(=S)Nc1cccc2cnccc12	2.9	6.7	-1.4	-4.0	29.4	i	.	.	.
